One may read the Ki as a measure of affinity in units of concentration, obtained from inhibition or displacement. A low value points to tighter binding. For orientation: EC50 means the midpoint of the concentration-response curve.

The values that follow come from ChEMBL document CHEMBL1150354, “'Hybrid' benzofuran-benzopyran congeners as rigid analogs of hallucinogenic phenethylamines” (Bioorg Med Chem, 2008).

Experiment [1] addresses T1, 5-hydroxytryptamine receptor 2A (Rattus norvegicus, UniProt P14842). In words: Displacement of [3H]ketanserin from rat 5HT2A receptor expressed in mouse NIH3T3 cells. It is filed as cell-based. The procedure, abridged:
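Membranes came from NIH-3T3 cells stably expressing rat 5-HT2A receptor (GF-6, 5500 fmol/mg). Competition used 0.5nM [3H]-ketanserin against increasing test compound concentrations (ca. 10 pM - 10 μM). Curves were fitted to give Ki, reported as mean (SEM) over n experiments.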
For orientation: Displacement assays read how much labelled ligand stays bound in the presence of the test substance.

Experiment [2] deals with T1, 5-hydroxytryptamine receptor 2A. Put plainly: Agonist activity at rat 5HT2A receptor expressed in mouse NIH3T3 cells assessed as stimulation of inositol phosphate accumulation. In kind it is functional, cell-based. The procedure, abridged: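 Read-out was stimulated radiolabeled inositol phosphate accumulation. Each plate normalized to water-stimulated wells (0%) and 10 μM serotonin (100%). EC50 and intrinsic activity given as mean (SEM) over n experiments.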

The target in experiment [3] is 5-hydroxytryptamine receptor 2A (Rattus norvegicus) (UniProt P14842). Put plainly: Intrinsic activity at rat 5HT2A receptor expressed in mouse NIH3T3 cells assessed as stimulation of inositol phosphate accumulation relative to serotonin. It is filed as functional, cell-based. The procedure, abridged:
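NIH-3T3 cells stably expressing rat 5-HT2A receptor (GF-6, 5500 fmol/mg), kept in DMEM with 300 μg/ml G-418. Read-out was stimulated radiolabeled inositol phosphate accumulation. Each plate normalized to water-stimulated wells (0%) and 10 μM serotonin (100%). EC50 and intrinsic activity given as mean (SEM) over n experiments.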

The subject of experiment [4] is Rattus norvegicus. In words: Hallucinogenic activity in D-lysergic acid N,N-diethylamide-trained Sprague-Dawley rat assessed as disrupted behavior at 0.25 mg/kg, ip after 30 mins by two-lever drug discrimination assay. Particulars: route intraperitoneal. It is filed as functional. The procedure, abridged: (§1)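 Male Sprague-Dawley rats (200-220 g at start) trained to discriminate LSD tartrate (186 nmol/kg; 0.08 mg/kg, ip) from saline, FR50 food reinforcement, two levers. Test drug given ip 30 min before an extinction session. A session was scored as disruption if 50 presses on one lever were not completed within 5 min. %D is the percentage of rats disrupted at each dose.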

Experiment [5] deals with Rattus norvegicus. In words: Hallucinogenic activity in D-lysergic acid N,N-diethylamide-trained Sprague-Dawley rat assessed as disrupted behavior at 0.38 mg/kg, ip after 30 mins by two-lever drug discrimination assay. It is filed as functional. Particulars: route intraperitoneal. The procedure, abridged:
as §1

For experiment [6], the system named is Rattus norvegicus. In words: Hallucinogenic activity in D-lysergic acid N,N-diethylamide-trained Sprague-Dawley rat assessed as disrupted behavior at 0.50 mg/kg, ip after 30 mins by two-lever drug discrimination assay. In kind it is functional. Conditions: dose 0.5 mg/kg; route intraperitoneal. The procedure, abridged: as §1
The subject of experiment [7] is Rattus norvegicus. In words: Hallucinogenic activity in D-lysergic acid N,N-diethylamide-trained Sprague-Dawley rat assessed as selection of drug-appropriate lever at 0.25 mg/kg, ip after 30 mins by two-lever drug discrimination assay. In kind it is functional. Conditions: route intraperitoneal. The procedure, abridged: (§2)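 Male Sprague-Dawley rats (200-220 g at start) trained to discriminate LSD (0.08 mg/kg ip) from saline, FR50 food-reinforced two-lever task, training to ≥85% accuracy on 8 of 10 sessions. Test drug given ip 30 min before an extinction session, ended at 50 presses on one lever. %SDL is the percentage of rats choosing the drug lever per dose. Treatments randomized.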

Experiment [8] relates to Rattus norvegicus. Put plainly: Hallucinogenic activity in D-lysergic acid N,N-diethylamide-trained Sprague-Dawley rat assessed as selection of drug-appropriate lever at 0.38 mg/kg, ip after 30 mins by two-lever drug discrimination assay. It is filed as functional. Conditions: route intraperitoneal. The procedure, abridged:
as §2

The test system of experiment [9] is Rattus norvegicus. In words: Hallucinogenic activity in D-lysergic acid N,N-diethylamide-trained Sprague-Dawley rat assessed as selection of drug-appropriate lever at 0.50 mg/kg, ip after 30 mins by two-lever drug discrimination assay. In kind it is functional. Conditions: dose 0.5 mg/kg; route intraperitoneal. The procedure, abridged: as §2
Experiment [10] concerns Rattus norvegicus. In words: Hallucinogenic activity in D-lysergic acid N,N-diethylamide-trained Sprague-Dawley rat assessed as disrupted behavior at 0.09 mg/kg, ip after 30 mins by two-lever drug discrimination assay. It is filed as functional. Particulars: route intraperitoneal. The procedure, abridged:
as §1

Experiment [11] relates to Rattus norvegicus. Put plainly: Hallucinogenic activity in D-lysergic acid N,N-diethylamide-trained Sprague-Dawley rat assessed as disrupted behavior at 0.17 mg/kg, ip after 30 mins by two-lever drug discrimination assay. In kind it is functional. Particulars: route intraperitoneal. The procedure, abridged:
as §1

In experiment [12] the test system is Rattus norvegicus. In words: Hallucinogenic activity in D-lysergic acid N,N-diethylamide-trained Sprague-Dawley rat assessed as disrupted behavior at 0.35 mg/kg, ip after 30 mins by two-lever drug discrimination assay. Particulars: route intraperitoneal. It is filed as functional. The procedure, abridged:
as §1

In experiment [13] the test system is Rattus norvegicus. Put plainly: Hallucinogenic activity in D-lysergic acid N,N-diethylamide-trained Sprague-Dawley rat assessed as selection of drug-appropriate lever at 0.09 mg/kg, ip after 30 mins by two-lever drug discrimination assay. Particulars: route intraperitoneal. It is filed as functional. The procedure, abridged:
as §2

The subject of experiment [14] is Rattus norvegicus. In words: Hallucinogenic activity in D-lysergic acid N,N-diethylamide-trained Sprague-Dawley rat assessed as selection of drug-appropriate lever at 0.17 mg/kg, ip after 30 mins by two-lever drug discrimination assay. Conditions: route intraperitoneal. It is filed as functional. The procedure, abridged:
as §2

The test system of experiment [15] is Rattus norvegicus. In words: Hallucinogenic activity in D-lysergic acid N,N-diethylamide-trained Sprague-Dawley rat assessed as selection of drug-appropriate lever at 0.35 mg/kg, ip after 30 mins by two-lever drug discrimination assay. It is filed as functional. Conditions: route intraperitoneal. The procedure, abridged:
as §2

In experiment [16] the test system is Rattus norvegicus. In words: Hallucinogenic potency in ip dosed D-lysergic acid N,N-diethylamide-trained Sprague-Dawley rat after 30 mins. It is filed as functional. Particulars: 0.5 h.
The test system of experiment [17] is Rattus norvegicus. In words: Hallucinogenic activity in D-lysergic acid N,N-diethylamide-trained Sprague-Dawley rat assessed as disrupted behavior at 0.69 mg/kg, ip after 30 mins by two-lever drug discrimination assay. Conditions: route intraperitoneal. It is filed as functional. The procedure, abridged: as §1
For experiment [18], the system named is Rattus norvegicus. Put plainly: Hallucinogenic activity in D-lysergic acid N,N-diethylamide-trained Sprague-Dawley rat assessed as selection of drug-appropriate lever at 0.69 mg/kg, ip after 30 mins by two-lever drug discrimination assay. In kind it is functional. Particulars: route intraperitoneal. The procedure, abridged:
as §2

Structures are written as SMILES.

T1 sequence (P14842 whole entry): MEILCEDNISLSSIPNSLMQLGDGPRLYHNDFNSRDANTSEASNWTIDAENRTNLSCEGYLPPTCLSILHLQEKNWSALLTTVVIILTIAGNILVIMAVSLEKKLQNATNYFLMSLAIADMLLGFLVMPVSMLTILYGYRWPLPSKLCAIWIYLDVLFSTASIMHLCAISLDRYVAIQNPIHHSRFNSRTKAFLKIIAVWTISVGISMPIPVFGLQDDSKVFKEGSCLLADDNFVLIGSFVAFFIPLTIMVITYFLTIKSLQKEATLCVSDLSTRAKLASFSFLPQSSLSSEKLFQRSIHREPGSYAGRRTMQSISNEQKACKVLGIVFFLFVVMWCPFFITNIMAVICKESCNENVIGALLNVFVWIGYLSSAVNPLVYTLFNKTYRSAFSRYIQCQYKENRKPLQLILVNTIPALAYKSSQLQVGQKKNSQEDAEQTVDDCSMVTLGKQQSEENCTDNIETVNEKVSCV
Chain of 5-hydroxytryptamine receptor 2A (Rattus norvegicus) (P14842 whole entry): as above

Consider `NCCc1c2c(c(Br)c3c1OCC3)OCCC2`, for which the affinity in [1] corresponds to a Ki of 11 nM. Moreover, in experiment [2], the half-maximal effective concentration (EC50) worked out at 9.4 nM. For the same molecule, the Intrinsic activity in [3] turned out to be 61%.

The molecule `NCCc1c2c(c(Br)c3c1OCCC3)OCCC2` gave a Ki in experiment [1] of 4.5 nM. Besides, the 50% effective concentration (EC50) in experiment [2] amounted to 241 nM. Moreover, the Intrinsic activity in experiment [3] stood at 61%.

With `CC(N)Cc1c2c(c(Br)c3c1OCCC3)OCCC2` (centres undefined), in experiment [1], the Ki was found to be 3.1 nM. In addition, the EC50 in experiment [2] is 258 nM. Also, the Intrinsic activity in [3] is 72%.

On to `NCCc1c2c(c(Br)c3c1OCCC3)OCC2`, for which the affinity in experiment [1] corresponds to a Ki of 8.4 nM. Moreover, the EC50 in experiment [2] was determined as 146 nM. For the same molecule, in experiment [3], the Intrinsic activity came to 64%.

Turning to `CC(N)Cc1c2c(c(Br)c3ccoc13)OCCC2` (centres undefined), in experiment [1], the Ki was 1 nM. Further, in experiment [2], the EC50 was found to be 13 nM. Further, the Intrinsic activity in experiment [3] was 102%.

Molecule `CC(N)Cc1c2c(c(Br)c3c1OCC3)OCC2` (centres undefined) displayed a Ki in experiment [1] of 1 nM. Moreover, the Intrinsic activity in [3] was 88%.

Take `COc1cc(CC(C)N)c(OC)cc1Br` (centres undefined) [BROLAMFETAMINE]: the Activity came to 46% in experiment [4]; 40% in experiment [5]; 36% in [6]; 29% in [7]; 50% in experiment [8]; 89% in [9]. For the same molecule, the Intrinsic activity in [3] is 73%.

On to `CC(N)Cc1c2c(c(Br)c3c1OCC3)OCCC2` (centres undefined), for which the affinity in experiment [1], expressed as Ki, was 3.6 nM. Also, the EC50 in experiment [2] was determined as 19 nM. The Intrinsic activity in [3] turned out to be 86%. The Activity in experiment [10] was 0%; in experiment [11], 0%; in experiment [12], 0%; in experiment [13], 33%; in experiment [14] it was 54%; in experiment [15] it was 83%. The same molecule came in with an ED50 in experiment [16] of 0.38 µmol/kg.

On to `CC(N)Cc1c2c(c(Br)c3c1OCCC3)OCC2` (centres undefined), for which the Ki in experiment [1] is 5.3 nM. The EC50 in [2] came out at 78 nM. For the same molecule, the Intrinsic activity in experiment [3] was determined as 74%. Further, the Activity was determined as 17% in experiment [11]; 0% in experiment [12]; 0% in experiment [17]; 10% in experiment [14]; 41% in experiment [15]; 80% in experiment [18]. In [16], the ED50 stood at 1.16 µmol/kg.
